Key:
PC-3 [1] = assay: Cytotoxicity against human PC3 cells at 10^-6 M after 72 hrs by MTS assay; assay type: functional; conditions: PC-3, 72 h, read-out: GI
Summary of the method: (§1)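 Preliminary screen at 10^-5 and 10^-6 M. Cells were grown in RPMI with 10% fetal calf serum plus penicillin, streptomycin and fungizone under 5% CO₂, plated in 96-well plates, and dosed 24 h later from DMSO stocks (1% DMSO final, same in controls). After 72 h, MTS was added for 3 h at 37 °C and absorbance read at 490 nm. Inhibition was calculated as (1 − OD treated/OD control) × 100, in triplicate.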

SF-268 [2] = assay: Cytotoxicity against human SF268 cells at 10^-6 M after 72 hrs by MTS assay; assay type: functional; conditions: SF-268, 72 h, read-out: GI; summary of the method: as §1
SK-OV-3 [3] = assay: Cytotoxicity against human SKOV3 cells at 10^-6 M after 72 hrs by MTS assay; assay type: functional; conditions: SK-OV-3, 72 h, read-out: GI; summary of the method: as §1
OVCAR-8 [4] = assay: Cytotoxicity against human OVCAR8 cells at 10^-6 M after 72 hrs by MTS assay; assay type: functional; conditions: OVCAR-8, 72 h, read-out: GI; summary of the method: as §1
MIA PaCa-2 [5] = assay: Cytotoxicity against human MIAPaCa2 cells at 10^-6 M after 72 hrs by MTS assay; assay type: functional; conditions: MIA PaCa-2, 72 h, read-out: GI
HL-60 [6] = assay: Cytotoxicity against human HL60 cells at 10^-6 M after 72 hrs by MTS assay; assay type: functional; conditions: HL-60, 72 h, read-out: GI
Summary of the method: (§2)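 Cells grown in RPMI with 10% fetal calf serum, penicillin, streptomycin and fungizone under 5% CO₂. Plated in 96-well plates and dosed 24 h later with compound in DMSO (1% final DMSO; controls got DMSO alone). After 72 h, MTS was added for 3 h at 37 °C and A490 read. Inhibition = (1 − OD treated/OD control) × 100, in triplicate.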

[7] = Cytotoxicity against human HL60R cells at 10^-6 M after 72 hrs by MTS assay; assay type: functional; conditions: read-out: GI; summary of the method: as §2
K562 [8] = assay: Cytotoxicity against human K562 cells at 10^-6 M after 72 hrs by MTS assay; assay type: functional; conditions: K562, 72 h, read-out: GI; summary of the method: as §2
[9] = Cytotoxicity against human Hs 578T cells assessed as cellular growth at 10 uM after 48 hrs by SRB assay; assay type: functional
HCT-116 [10] = assay: Cytotoxicity against human HCT116 cells at 10^-5 M after 72 hrs by MTS assay; assay type: functional; conditions: HCT-116, 72 h, read-out: GI; summary of the method: as §2
HT-29 [11] = assay: Cytotoxicity against human HT-29 cells at 10^-5 M after 72 hrs by MTS assay; assay type: functional; conditions: HT-29, 72 h, read-out: GI; summary of the method: as §2
MCF7 [12] = assay: Cytotoxicity against human MCF7 cells at 10^-5 M after 72 hrs by MTS assay; assay type: functional; conditions: MCF7, 72 h, read-out: GI
[13] = Cytotoxicity against human MDA231 cells at 10^-5 M after 72 hrs by MTS assay; assay type: functional; conditions: MDA-MB-231, 72 h, read-out: GI; summary of the method: as §1
A549 [14] = assay: Cytotoxicity against human A549 cells at 10^-5 M after 72 hrs by MTS assay; assay type: functional; conditions: A549, 72 h, read-out: GI; summary of the method: as §2
PC-3 [15] = assay: Cytotoxicity against human PC3 cells at 10^-5 M after 72 hrs by MTS assay; assay type: functional; conditions: PC-3, 72 h, read-out: GI; summary of the method: as §1
SF-268 [16] = assay: Cytotoxicity against human SF268 cells at 10^-5 M after 72 hrs by MTS assay; assay type: functional; conditions: SF-268, 72 h, read-out: GI; summary of the method: as §1
SK-OV-3 [17] = assay: Cytotoxicity against human SKOV3 cells at 10^-5 M after 72 hrs by MTS assay; assay type: functional; conditions: SK-OV-3, 72 h, read-out: GI; summary of the method: as §1
OVCAR-8 [18] = assay: Cytotoxicity against human OVCAR8 cells at 10^-5 M after 72 hrs by MTS assay; assay type: functional; conditions: OVCAR-8, 72 h, read-out: GI; summary of the method: as §1
MIA PaCa-2 [19] = assay: Cytotoxicity against human MIAPaCa2 cells at 10^-5 M after 72 hrs by MTS assay; assay type: functional; conditions: MIA PaCa-2, 72 h, read-out: GI
HL-60 [20] = assay: Cytotoxicity against human HL60 cells at 10^-5 M after 72 hrs by MTS assay; assay type: functional; conditions: HL-60, 72 h, read-out: GI; summary of the method: as §2
[21] = Cytotoxicity against human HL60R cells at 10^-5 M after 72 hrs by MTS assay; assay type: functional, HL-60; conditions: read-out: GI; summary of the method: as §2
K562 [22] = assay: Cytotoxicity against human K562 cells at 10^-5 M after 72 hrs by MTS assay; assay type: functional; conditions: K562, 72 h, read-out: GI; summary of the method: as §2
HCC 2998 = assay: Cytotoxicity against human HCC2998 cells assessed as cellular growth at 10 uM after 48 hrs by SRB assay; assay type: functional
Summary of the method: (§3)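 NCI60 single-dose screen of cells in RPMI 1640 with 5% FBS and 2 mM L-glutamine, preincubated 24 h at 37 °C, 5% CO₂. Cells were then exposed 48 h to compound added from DMSO stock. TCA-fixed, stained with 0.4% SRB in 1% acetic acid, dye solubilised in 10 mM Tris base and read at 515 nm. Growth is given as percent of untreated control.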

SK-MEL-28 = assay: Cytotoxicity against human SK-MEL-28 cells assessed as cellular growth at 10 uM after 48 hrs by SRB assay; assay type: functional
A498 = assay: Cytotoxicity against human A498 cells assessed as cellular growth at 10 uM after 48 hrs by SRB assay; assay type: functional; summary of the method: as §3
RXF 393 = assay: Cytotoxicity against human RXF393 cells assessed as cellular growth at 10 uM after 48 hrs by SRB assay; assay type: functional
M14 = assay: Antitumor activity against human M14 cells after 48 hrs by SRB assay; assay type: functional; conditions: M14, 48 h
Summary of the method: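 NCI60 panel in RPMI 1640 with 5% FBS and 2 mM L-glutamine. Cells were plated at 5000–40,000/well by doubling time, held 24 h, then time-zero plates were TCA-fixed. Five concentrations (10-fold or half-log dilutions of DMSO stocks) were applied for 48 h at 37 °C, 5% CO2. Cells were fixed with cold TCA (10% final adherent, 16% suspension) and stained with 0.4% SRB. Bound dye was dissolved in 10 mM Tris and read at 515 nm. GI50, TGI and LC50 were calculated per line.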

HCT-116 [23] = assay: Cytotoxicity against human HCT116 cells at 10^-6 M after 72 hrs by MTS assay; assay type: functional; conditions: HCT-116, 72 h, read-out: GI; summary of the method: as §2
HT-29 [24] = assay: Cytotoxicity against human HT-29 cells at 10^-6 M after 72 hrs by MTS assay; assay type: functional; conditions: HT-29, 72 h, read-out: GI; summary of the method: as §2
HCT-15 = assay: Cytotoxicity against human HCT15 cells at 10^-6 M after 72 hrs by MTS assay; assay type: functional; conditions: HCT-15, 72 h, read-out: GI; summary of the method: as §2
MCF7 [25] = assay: Cytotoxicity against human MCF7 cells at 10^-6 M after 72 hrs by MTS assay; assay type: functional; conditions: MCF7, 72 h, read-out: GI
[26] = Cytotoxicity against human MDA231 cells at 10^-6 M after 72 hrs by MTS assay; assay type: functional; conditions: MDA-MB-231, 72 h, read-out: GI; summary of the method: as §1
A549 [27] = assay: Cytotoxicity against human A549 cells at 10^-6 M after 72 hrs by MTS assay; assay type: functional; conditions: A549, 72 h, read-out: GI; summary of the method: as §2

COc1ccc(/C(=C2/O[C@@H]([C@H]3COC(C)(C)O3)[C@H]3OC(C)(C)O[C@@H]23)c2cc(OC)c(OC)c(OC)c2)cc1O
inhibition of growth at 1 µM (PC-3 [1]): 0%
inhibition of growth at 1 µM (SF-268 [2]): 7%
inhibition of growth at 1 µM (SK-OV-3 [3]): 0%
inhibition of growth at 1 µM (OVCAR-8 [4]): 0%
inhibition of growth at 1 µM (MIA PaCa-2 [5]): 0%
inhibition of growth at 1 µM (HL-60 [6]): 2%
inhibition of growth at 1 µM [7]: 8%
inhibition of growth at 1 µM (K562 [8]): 2%
Activity [9]: 22.15%
inhibition of growth at 10 µM (HCT-116 [10]): 39%
inhibition of growth at 10 µM (HT-29 [11]): 3%
inhibition of growth at 10 µM (MCF7 [12]): 20%
inhibition of growth at 10 µM [13]: 79%
inhibition of growth at 10 µM (A549 [14]): 35%
inhibition of growth at 10 µM (PC-3 [15]): 71%
inhibition of growth at 10 µM (SF-268 [16]): 68%
inhibition of growth at 10 µM (SK-OV-3 [17]): 48%
inhibition of growth at 10 µM (OVCAR-8 [18]): 17%
inhibition of growth at 10 µM (MIA PaCa-2 [19]): 30%
inhibition of growth at 10 µM (HL-60 [20]): 69%
inhibition of growth at 10 µM [21]: 63%
inhibition of growth at 10 µM (K562 [22]): 82%
Activity (HCC 2998): 102.13%
Activity (SK-MEL-28): 59.6%
Activity (A498): 63.35%
Activity (RXF 393): 81.92%
GI50 (M14; read-out: GI50): 2400 nM
CC50 (M14; read-out: LC50 (the source's name)): > 100 µM
TGI (M14; read-out: TGI): 5.9 µM
GI50 (M14; read-out: pGI50 (converted)): 2400 nM
CC50 (M14; read-out: pLC50 (the source's name) (converted)): > 100 µM
TGI (M14; read-out: pTGI (converted)): 5.89 µM
inhibition of growth at 1 µM (HCT-116 [23]): 0%
inhibition of growth at 1 µM (HT-29 [24]): 2%
inhibition of growth at 1 µM (HCT-15): 3%
inhibition of growth at 1 µM (MCF7 [25]): 0%
inhibition of growth at 1 µM [26]: 0%
inhibition of growth at 1 µM (A549 [27]): 1%
